Assay results as given in paper PMC2899701 (Lipids, 2009).
Values after ≈ are worked out from the molar mass of the structure shown. Read-outs that look alike come from different tables or passages of the source. One block for each molecule: values may come before it.

Experiments:
[1] = tested on: Murine macrophages (RAW 264.7); assay: Toxicity to murine macrophages; type: cell-based; settings: for IC50: RAW264.7, 48 h, read-out: Murine macrophages IC50; for Murine macrophages IC50: RAW 264.7, 48 h incubation, alamarBlue
Method in brief: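 RAW 264.7 murine macrophages grown at 37 °C in RPMI 1640 with 10% FCS, penicillin (50 U/ml) and streptomycin (50 µg/ml). Cells exposed 48 h to a range of test compound concentrations (0.3 to 100 µg/ml, DMSO vehicle). Viability read with alamarBlue dye per manufacturer's protocol; IC50 derived from concentration series.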

[2] = tested on: L. donovani promastigotes; type: cell-based, Leishmania donovani (MHOM/ET67/L82 strain); settings: for Therapeutic index IC50/EC50: IC50 murine macrophages / EC50 L. donovani promastigotes; for EC50: 48 h, read-out: L. donovani promastigotes EC50; for L. donovani promastigotes EC50: 48 h incubation, fatty acids in DMSO 0.6 to 25 μg/ml; for Effectiveness towards L. donovani (in words): promastigotes
Method in brief: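 L. donovani MHOM/ET67/L82 promastigotes propagated in defined medium 199 with 10% heat-inactivated FCS, penicillin (50 U/ml) and streptomycin (50 µg/ml). Cultures given test fatty acids in DMSO over 0.6 to 25 µg/ml for 48 h. Cell population counted by Coulter counter; IC50/EC50 derived from the concentration series.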

[3] = biological target: leishmania DNA topoisomerase IB (LdTopIB) (Leishmania donovani, UniProt A0A3Q8IHS4+Q8WQM6); assay: DNA relaxation assay with recombinant LdTopIB; type: biochemical; settings: concentrations as high as 1mM (gel not shown)
[4] = tested on: L. donovani promastigotes; settings: at levels of 100 μg/mL; cited from earlier work
[5] = tested on: L. donovani promastigotes; settings: cited from earlier work

Compound: CCCCCCCCCCCCC/C=C\CCCCC(=O)O [Compound 6b, (6Z)-Icosenoic acid]
Murine macrophages IC50 [1]: 28.20 ± 7.54 µg/mL | L. donovani promastigotes EC50 [2]: 5.67 ± 1.07 µg/mL | L. donovani promastigotes EC50 ([2]; listed as (6Z)-icosenoic acid): 5 to 6 µg/mL | Therapeutic index IC50/EC50 [2]: 4.97

Compound: CCCCCCCCCCCCCCCCCCCC(=O)O [Icosanoic (20:0), n-icosanoic acid]
Inhibition of the LdTOPIB enzyme (in words) [3]: did not inhibit the enzyme | Murine macrophages IC50 [1]: 21.93 ± 2.61 µg/mL | L. donovani promastigotes EC50 [2]: > 25 µg/mL | Effectiveness towards L. donovani (in words) [2]: not effective

Compound: CCCCCCCCCCCCCCCCOP(=O)([O-])OCC[N+](C)(C)C [miltefosine]
EC50 ([1]; Mus musculus, RAW264.7, read-out: EC50 against murine macrophages): 1950 nM | IC50 ([2]; Leishmania donovani, read-out: IC50 against L. donovani): 790 nM

Compound: CCCCCCCCCC(=O)O [n-Decanoic acid]
Inhibition of the motility of L. donovani promastigotes (in words) [4]: inhibited the motility | MIC against L. donovani promastigotes [5]: 1390 µM (≈ 239 µg/mL)

Compound: CCCCCCCCCCCC(=O)O [n-dodecanoic, n-dodecanoic acid]
Inhibition of the motility of L. donovani promastigotes (in words) [4]: inhibited the motility

Compound: CCCCCCCCCCCCCCCC(=O)O [n-hexadecanoic acids, n-hexadecanoic acid]
Inhibition of the motility of L. donovani promastigotes (in words) [4]: inhibited the motility

Compound: CCCCCCCCCCCCCCCCCC(=O)O [octadecanoic acid]
MIC against L. donovani promastigotes [5]: 180 µM (≈ 51.2 µg/mL)

Compound: CCCCCCCC/C=C\CCCCCCCC(=O)O [oleic acid]
Inhibition of the motility of L. donovani promastigotes (in words) [4]: had no effect | MIC against L. donovani promastigotes [5]: 90 µM (≈ 25.4 µg/mL)

Further lines, with some results ahead:

EC50 ([2]; Leishmania donovani): 6.67 ± 1.42 µg/mL (≈ 25 µM)
Compound: CCCCCCCCCCC#CCCCCC(=O)O [Compound 1a, 6-Heptadecynoic acid]
IC50 ([1]; Mus musculus): 5.66 ± 0.92 µg/mL (≈ 21.2 µM) | Therapeutic index IC50/EC50 [2]: 0.85

EC50 ([2]; Leishmania donovani): 1.11 ± 0.28 µg/mL (≈ 3.6 µM)
Compound: CCCCCCCCCCCCCC#CCCCCC(=O)O [Compound 1b, 6-Icosynoic acid]
IC50 ([1]; Mus musculus): 5.35 ± 2.14 µg/mL (≈ 17.3 µM) | Therapeutic index IC50/EC50 [2]: 4.82

L. donovani promastigotes EC50 [2]: > 25 µg/mL
Compound: CCCCCCCCCC/C=C\CCCCC(=O)O [Compound 6a, (6Z)-Heptadecenoic acid]
Murine macrophages IC50 [1]: 11.86 ± 1.63 µg/mL

Inhibition of the LdTOPIB enzyme (in words) [3]: did not inhibit the enzyme | L. donovani promastigotes EC50 [2]: > 25 µg/mL
Compound: CCCCCCCCCCCCCCCCC(=O)O [Heptadecanoic (17:0), n-heptadecanoic acid]
Murine macrophages IC50 [1]: 14.18 ± 7.48 µg/mL | Effectiveness towards L. donovani (in words) [2]: not effective
